Measurements from article PMC2854813 (Advanced synthesis & catalysis, 2009).
Where two headings read alike, the source gives them in different places. One block for each molecule: values may come before it.

Tests used:
PETNR [1] = target: T1, PETNR (Enterobacter cloacae, UniProt P71278); experiment: Substrate screen of PETNR by spectrophotometric assays or GC analysis; assay type: biochemical, Enterobacter cloacae st. PB2
T1 sequence (P71278 1-365): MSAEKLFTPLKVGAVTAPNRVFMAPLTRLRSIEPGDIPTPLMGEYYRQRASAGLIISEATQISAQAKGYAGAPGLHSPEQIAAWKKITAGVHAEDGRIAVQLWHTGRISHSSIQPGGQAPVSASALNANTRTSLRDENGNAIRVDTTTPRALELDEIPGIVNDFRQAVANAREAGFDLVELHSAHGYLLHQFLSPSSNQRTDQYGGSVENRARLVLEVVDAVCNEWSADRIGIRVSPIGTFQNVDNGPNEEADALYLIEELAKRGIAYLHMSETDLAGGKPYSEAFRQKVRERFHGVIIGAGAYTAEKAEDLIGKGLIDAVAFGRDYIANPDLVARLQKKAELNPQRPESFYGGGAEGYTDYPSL

PETNR [2] = target: T1, PETNR; experiment: Steady-state kinetics of PETNR with α,β-unsaturated activated alkenes; assay type: biochemical, Enterobacter cloacae st. PB2; details: for Km / kcat: apparent, 5% ethanol
PETNR [3] = target: T1, PETNR; experiment: Enzyme concentration dependence of the reduction of ketoisophorone by PETNR; assay type: biochemical, Enterobacter cloacae st. PB2; details: 2 h, pH 7.0, 3a 5 mM, NADPH 6 mM
How it was run: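 Ketoisophorone (5 mM) and NADPH (6 mM) with varied PETNR in 50 mM phosphate pH 7.0, shaken at 130 rpm at 30 °C for 2 h. Extraction was into ethyl acetate containing internal standard. Conversion was by GC (DB-Wax) and ee by GC on a Chirasil-DEX-CB column.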

PETNR [4] = target: T1, PETNR; experiment: Time course of ketoisophorone reduction and product racemisation, PETNR 0.02 μM; assay type: biochemical, Enterobacter cloacae st. PB2
How it was run: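 Racemisation time course of ketoisophorone reduction at pH 7.0 over 24 h; substrate added in DMF (2% final). Controls at 8 h either removed enzyme by 10 kDa spin filtration (5000 rpm, 5 min) or added the PETNR inhibitor 1,4,5,6-tetrahydroNADPH (1.2 mg), then incubated to 24 h total. Conversion by GC (DB-Wax); ee by GC (Chirasil-DEX-CB).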

PETNR [5] = target: T1, PETNR; experiment: Aerobic versus anaerobic steady-state reaction rate of PETNR; assay type: biochemical, Enterobacter cloacae st. PB2; details: aerobic compared to anaerobic assays
How it was run: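 NADPH oxidation was followed at 340 nm (365 nm for substrates absorbing at 340 nm) for 2 min at 25 °C. Anaerobic runs used a glove box (<5 ppm O2) with deoxygenated enzyme; aerobic runs were done outside it.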

PETNR [6] = target: T1, PETNR; experiment: Time effect on optical purity of levodione at PETNR 2 μM; assay type: biochemical, Enterobacter cloacae st. PB2; details: Supporting Information Table S1
PETNR [7] = target: T1, PETNR; details: cited from earlier work
[8] = anaerobic, pH 7.0, 25 °C, NADPH 100 μM

SMILES: O=C(O)C1=CCCCC1 [1-cyclohexene-1-carboxylic acids, 1-cyclohexene-1-carboxylic acid]
activity of PETNR towards the substrate (in words) (PETNR [1]): did not reduce

SMILES: BrC1C=CCCC1 (stereo not drawn) [3-bromocyclohexene]
activity of PETNR towards the substrate (in words) (PETNR [1]): no activity

SMILES: O=C1C=C(c2ccccc2)CCC1 [3-phenylcyclohexene-1-one]
activity of PETNR towards the substrate (in words) (PETNR [1]): inactive

SMILES: O=C(O)/C=C(\C(=O)O)c1ccccc1 [3-phenylmaleic acid]
activity of PETNR towards the substrate (in words) (PETNR [1]): did not reduce

SMILES: C[C@@H]1CC(=O)CC(C)(C)C1=O [(R)-3b, (R)-Levodione]
rate of racemisation (PETNR [6]): 3 % ee/h
decline in enantiopurity with time (rate of racemisation) (PETNR [4]; PETNR 0.02 μM, pH 7.0, 30 °C, aqueous, non-enzymatic): approximately 3 % ee/h

SMILES: NC(=O)C1=CN([C@@H]2O[C@H](COP(=O)(O)OP(=O)(O)OC[C@H]3O[C@@H](n4cnc5c(N)ncnc54)[C@H](OP(=O)(O)O)[C@@H]3O)[C@@H](O)[C@H]2O)CCC1 [NADPH4, 1,4,5,6-tetrahydroNADPH]
inhibition of PETNR activity (in words) (PETNR [7]): excellent inhibitor

SMILES: C/C=C/C#N [crotonitrile]
activity of PETNR towards the substrate (in words) (PETNR [1]): no activity

SMILES: N#CC1=CCCCC1 [cyclohexene-1-carbonitrile]
activity of PETNR towards the substrate (in words) (PETNR [1]): no activity

SMILES: COC(=O)C1=CCCCC1 [methyl cyclohexenecarboxylate, methyl 1-cyclohexene-1-carboxylate]
activity of PETNR towards the substrate (in words) (PETNR [1]): did not reduce

SMILES: COC(=O)/C=C/c1ccccc1 [methyl trans-cinnamate]
activity of PETNR towards the substrate (in words) (PETNR [1]): did not reduce

SMILES: O=C(O)/C=C/c1ccccc1 [trans-cinnamic acid]
activity of PETNR towards the substrate (in words) (PETNR [1]): did not reduce

SMILES: NC(=O)/C=C/c1ccccc1 [trans-cinnamide]
activity of PETNR towards the substrate (in words) (PETNR [1]): did not reduce

SMILES: N#C/C=C/c1ccccc1 [trans-cinnamonitrile]
activity of PETNR towards the substrate (in words) (PETNR [1]): no activity

SMILES: BrC=Cc1ccccc1 [β-bromostyrene]
activity of PETNR towards the substrate (in words) (PETNR [1]): no activity

The remaining lines, values ahead:

Ki (PETNR [2]): 3.2 ± 0.7 mM
SMILES: CC1=CC(=O)NC1=O [2a, 2-Methylmaleimide]

Km (PETNR [2]; [8]): 13.7 ± 0.5 µM
kcat (PETNR [2]; [8]): 5.52 ± 0.10 s⁻¹
Conv. [%] (PETNR [3]; enzyme 0.002 μM): 2%
Conv. [%] (PETNR [3]; enzyme 0.02 μM): 37%
Conv. [%] (PETNR [3]; enzyme 0.2 μM): >99%
Conv. [%] (PETNR [3]; enzyme 2 μM): >99%
Conv. [%] (PETNR [4]; 0.5 h, PETNR 0.02 μM, pH 7.0): 14%
Conv. [%] (PETNR [4]; 1 h, PETNR 0.02 μM, pH 7.0): 27%
Conv. [%] (PETNR [4]; 1.5 h, PETNR 0.02 μM, pH 7.0): 37%
Conv. [%] (PETNR [4]; 3 h, PETNR 0.02 μM, pH 7.0): 53%
Conv. [%] (PETNR [4]; 4 h, PETNR 0.02 μM, pH 7.0): 69%
Conv. [%] (PETNR [4]; 6 h, PETNR 0.02 μM, pH 7.0): 85%
Conv. [%] (PETNR [4]; 8 h, PETNR 0.02 μM, pH 7.0): 94%
Conv. [%] (PETNR [4]; 12 h, PETNR 0.02 μM, pH 7.0): 98%
Conv. [%] (PETNR [4]; 22 h, PETNR 0.02 μM, pH 7.0): >99%
Conv. [%] (PETNR [4]; 24 h, PETNR 0.02 μM, pH 7.0): >99%
Conv. [%] (PETNR [4]; 24 h, PETNR inhibitor NADPH4 (1.2 mg) added after 8 h): 99%
Conv. [%] (PETNR [4]; 24 h, filtered (10 K filter) after 8 h to remove all enzyme content): 99%
SMILES: CC1=CC(=O)CC(C)(C)C1=O [3a, ketoisophorone]

reduction in the overall steady-state reaction rate (PETNR [5]): 18%
Ki (PETNR [2]): 23.3 ± 1.7 mM
SMILES: O=C1C=CCCC1 [4a, 2-cyclohexenone]

reduction in the overall steady-state reaction rate (PETNR [5]): 48%
Km (PETNR [2]; [8]): 102 ± 10.5 µM
kcat (PETNR [2]; [8]): 6.23 ± 0.33 s⁻¹
Ki (PETNR [2]; substrate inhibition, anaerobic, pH 7.0, 25 °C, NADPH 100 μM): 1.93 ± 0.46 mM
SMILES: CCC=C(C)C=O [10a, 2-methylpentenal]

activity of PETNR towards the substrate (in words) (PETNR [1]): significant reduction in enzyme activity
SMILES: CC1=CC(=O)CCC1 [15a, 3-methylcyclohexenone]

activity of PETNR towards the substrate (in words) (PETNR [1]): significant reduction in enzyme activity
SMILES: CC1=CC(=O)CC1 [16a, 3-methylcyclopentenone]
